This note sets out measurements from ChEMBL document CHEMBL3992541, “Combined treatment with zingerone and its novel derivative synergistically inhibits TGF-β1 induced epithelial-mesenchymal transition, migration and invasion of human hepatocellular carcinoma cells” (2017).

SMILES strings stand for the structures. Active and inactive are the calls of the source. The calls are words filed in the database; no cut-off is given here.

The test system of assay [1] is SNU-182. The assay is described as follows: Inhibition of TGFbeta1-induced epithelial-mesenchymal transition in human SNU182 cells assessed as reduction in downregulation of E-cadherin expression at 12.5 uM preincubated for 2 hrs followed by TGFbeta1 addition measured after 48 hrs by Western blot method. It counts as functional, cell-based. Put shortly: (§1)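 SNU182 cells pretreated 2 h with single agents (12.5 or 40 µM) or the mixture (20 and 40 µM), then stimulated with TGF-β1 5 ng/ml for 48 h. E-cadherin and Snail protein detected by Western blot, with GAPDH as loading control.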
In general terms: Immunoblotting shows a protein as a band on a membrane.

In assay [2] the test system is SNU-182. Description: Inhibition of TGFbeta1-induced epithelial-mesenchymal transition in human SNU182 cells assessed as reduction in upregulation of Snail expression preincubated for 2 hrs followed by TGFbeta1 addition measured after 48 hrs in presence of zingerone by Western blot method. It counts as functional, cell-based. The method in brief: as §1
Assay [3] relates to SNU-182. Description: Inhibition of TGFbeta1-induced migration in human SNU182 cells at 40 uM measured after 48 hrs in presence of zingerone by wound healing assay. It counts as functional, cell-based. The method in brief:
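Wound healing: SNU182 monolayers at about 90% confluence scratched with a pipette tip and washed. Medium with TGF-β1, with or without 40 µM mixture, then added. Wound imaged at 0 and 48 h; relative motility from cell surface area. Mean±SD of triplicates.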

Assay [4] has as its system SNU-182. The assay is described as follows: Inhibition of TGFbeta1-induced invasion in human SNU182 cells at 40 uM measured after 48 hrs in presence of zingerone by microscopic method. It counts as functional, cell-based. The method in brief: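 Matrigel invasion chamber: SNU182 cells in the inner chamber received TGF-β1 with or without the mixture for 48 h. Cells on the lower surface stained, imaged at 200×, and counted. Mean±SD of triplicates.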

Assay [5] deals with SNU-182. The assay is described as follows: Inhibition of TGFbeta1-induced epithelial-mesenchymal transition in human SNU182 cells assessed as reduction in MMP2 mRNA expression at 12.5 uM preincubated for 2 hrs followed by TGFbeta1 addition measured after 48 hrs by qRT-PCR method. It counts as functional, cell-based. The method in brief:
(§2)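 SNU182 cells pretreated 2 h with single agents (12.5 or 40 µM) or the mixture (20 or 40 µM), then TGF-β 5 ng/ml for 48 h. MMP-2 and MMP-9 mRNA measured by RT-PCR with densitometry and by qRT-PCR, fold change by the 2^-ΔΔCt method. Mean±SD of triplicates.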

In assay [6] the target is T1, Mitogen-activated protein kinase; ERK1/ERK2 (Homo sapiens) (UniProt P27361+P28482). Description: Inhibition of TGFbeta1-induced p44/42 MAPK phosphorylation in human SNU182 cells measured after 48 hrs in presence of zingerone by Western blot method. It counts as cell-based. Put shortly: (§3)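 SNU182 cells incubated 48 h with TGF-β1 5 ng/ml alone or together with the mixture at 20 and 40 µM, then lysed. Phospho-p42/44 MAPK detected by Western blot, with total p42/44 MAPK as loading control.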

The species entered for assay [7] is Homo sapiens. The assay is described as follows: Inhibition of TGFbeta1-induced NF-kB binding activity in human SNU182 cells at 20 to 40 uM measured after 48 hrs in presence of zingerone by luciferase reporter gene assay. It counts as cell-based. The method in brief: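 Cells transfected with pGL4.32-NF-κB-RE-Luc or empty pGL4.32, then treated with the mixture and/or TGF-β1. Luciferase reporter activity read. Mean±SD of triplicates.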
(In general: In a reporter assay the amount or activity of a reporter protein is the signal.)

Assay [8] has as its system SNU-182. Description: Inhibition of TGFbeta1-induced epithelial-mesenchymal transition in human SNU182 cells assessed as reduction in upregulation of Snail expression at 40 uM preincubated for 2 hrs followed by TGFbeta1 addition measured after 48 hrs by Western blot method. It counts as functional, cell-based. Put shortly:
as §1

Assay [9] concerns SNU-182. Description: Inhibition of TGFbeta1-induced epithelial-mesenchymal transition in human SNU182 cells assessed as reduction in mesenchymal phenotype preincubated for 2 hrs followed by TGFbeta1 addition measured after 48 hrs in presence of (E)-1-(9-Ethyl-9H-carbazol-3-yl)-5-(4-hydroxy-3-methoxyphenyl)pent-1-en-3-one. It counts as functional, cell-based. Put shortly:
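Cells preincubated 2 h in serum-free medium with the mixture (20 and 40 µM), then treated with TGF-β1 5 ng/ml for 48 h. Morphology (spindle-like, elongated shape, scattering) assessed by microscopy.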

For assay [10], the target named is Mothers against decapentaplegic homolog 2 (Homo sapiens) (UniProt Q15796). The assay is described as follows: Inhibition of TGFbeta1-induced SMAD2 phosphorylation in human SNU182 cells at 20 to 40 uM preincubated for 2 hrs followed by TGFbeta1 addition measured after 48 hrs in presence of (E)-1-(9-Ethyl-9H-carbazol-3-yl)-5-(4-hydroxy-3-methoxyphenyl)pent-1-en-3-one by Western blot method. It counts as cell-based. Put shortly: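 SNU182 cells given the mixture (20 and 40 µM) for 2 h, then TGF-β1 5 ng/ml for 48 h. Smad2/3 phosphorylation by Western blot, with total Smad2/3 as loading control.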

Assay [11] deals with SNU-182. Description: Inhibition of TGFbeta1-induced epithelial-mesenchymal transition in human SNU182 cells assessed as reduction in MMP9 mRNA expression at 40 uM preincubated for 2 hrs followed by TGFbeta1 addition measured after 48 hrs by qRT-PCR method. It counts as functional, cell-based. The method in brief: as §2
(Quantitative PCR measures a nucleic acid by following its amplification.)

Assay [12] has as its system SNU-182. Description: Inhibition of TGFbeta1-induced epithelial-mesenchymal transition in human SNU182 cells assessed as reduction in MMP9 mRNA expression preincubated for 2 hrs followed by TGFbeta1 addition measured after 48 hrs in presence of (E)-1-(9-Ethyl-9H-carbazol-3-yl)-5-(4-hydroxy-3-methoxyphenyl)pent-1-en-3-one by qRT-PCR method. It counts as functional, cell-based. Put shortly: as §2

Assay [13] addresses T2, NF-kappa-B inhibitor alpha (Homo sapiens) (UniProt P25963).
T2 sequence (whole entry): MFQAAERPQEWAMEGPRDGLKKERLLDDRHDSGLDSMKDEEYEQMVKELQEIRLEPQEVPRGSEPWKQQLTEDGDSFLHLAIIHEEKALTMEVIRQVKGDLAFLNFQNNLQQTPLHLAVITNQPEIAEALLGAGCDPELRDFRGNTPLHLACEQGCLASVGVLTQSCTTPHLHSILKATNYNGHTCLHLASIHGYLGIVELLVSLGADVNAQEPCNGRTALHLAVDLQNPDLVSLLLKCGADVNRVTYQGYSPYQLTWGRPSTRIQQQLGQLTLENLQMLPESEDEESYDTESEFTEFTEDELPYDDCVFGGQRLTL
The assay is described as follows: Inhibition of TGFbeta1-induced IkB-alpha phosphorylation in human SNU182 cells at 20 to 40 uM preincubated for 2 hrs followed by TGFbeta1 addition measured after 120 mins in presence of (E)-1-(9-Ethyl-9H-carbazol-3-yl)-5-(4-hydroxy-3-methoxyphenyl)pent-1-en-3-one by Western blot method. It counts as cell-based. The method in brief: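 SNU182 cells pretreated with the mixture (20 and 40 µM) for 2 h, then exposed to TGF-β1 for 120 min. IκB protein assessed by Western blot, with GAPDH loading control.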

Assay [14] is filed under the species Homo sapiens. Description: Inhibition of TGFbeta1-induced NF-kB nuclear translocation in human SNU182 cells preincubated for 2 hrs followed by TGFbeta1 addition measured after 12 hrs in presence of (E)-1-(9-Ethyl-9H-carbazol-3-yl)-5-(4-hydroxy-3-methoxyphenyl)pent-1-en-3-one by Western blot method. It counts as cell-based. The method in brief: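 Mixture added to SNU182 cells for 2 h before TGF-β1 for 12 h. Cytosolic and nuclear fractions analysed by Western blot for NF-κB, with COX4 as cytosolic and Lamin B1 as nuclear marker.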

The target in assay [15] is T1, Mitogen-activated protein kinase; ERK1/ERK2 (Homo sapiens). The assay is described as follows: Inhibition of TGFbeta1-induced p44/42 MAPK phosphorylation in human SNU182 cells measured after 48 hrs in presence of (E)-1-(9-Ethyl-9H-carbazol-3-yl)-5-(4-hydroxy-3-methoxyphenyl)pent-1-en-3-one by Western blot method. It counts as cell-based. The method in brief:
as §3

T1 sequence (P27361 whole entry, looked up): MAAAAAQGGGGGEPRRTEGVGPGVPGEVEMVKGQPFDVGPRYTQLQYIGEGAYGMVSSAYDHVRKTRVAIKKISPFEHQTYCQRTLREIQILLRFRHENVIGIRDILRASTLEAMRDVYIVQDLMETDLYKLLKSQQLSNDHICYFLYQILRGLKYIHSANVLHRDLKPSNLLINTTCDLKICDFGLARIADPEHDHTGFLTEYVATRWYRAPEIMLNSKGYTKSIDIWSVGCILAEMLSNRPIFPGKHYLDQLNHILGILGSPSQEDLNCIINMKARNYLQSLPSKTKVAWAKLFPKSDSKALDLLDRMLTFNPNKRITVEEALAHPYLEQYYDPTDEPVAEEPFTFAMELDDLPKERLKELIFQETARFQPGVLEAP
T1 sequence (P28482 whole entry, looked up): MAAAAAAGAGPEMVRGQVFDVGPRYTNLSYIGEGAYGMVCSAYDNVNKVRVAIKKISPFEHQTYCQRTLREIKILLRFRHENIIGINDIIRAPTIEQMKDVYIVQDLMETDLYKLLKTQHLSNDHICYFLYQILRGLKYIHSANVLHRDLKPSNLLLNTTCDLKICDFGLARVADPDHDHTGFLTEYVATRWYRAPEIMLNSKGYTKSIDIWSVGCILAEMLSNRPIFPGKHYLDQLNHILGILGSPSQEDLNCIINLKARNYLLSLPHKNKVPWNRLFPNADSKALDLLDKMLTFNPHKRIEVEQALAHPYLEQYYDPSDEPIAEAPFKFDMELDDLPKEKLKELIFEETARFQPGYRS
Mothers against decapentaplegic homolog 2 (Homo sapiens), sequence (Q15796 whole entry): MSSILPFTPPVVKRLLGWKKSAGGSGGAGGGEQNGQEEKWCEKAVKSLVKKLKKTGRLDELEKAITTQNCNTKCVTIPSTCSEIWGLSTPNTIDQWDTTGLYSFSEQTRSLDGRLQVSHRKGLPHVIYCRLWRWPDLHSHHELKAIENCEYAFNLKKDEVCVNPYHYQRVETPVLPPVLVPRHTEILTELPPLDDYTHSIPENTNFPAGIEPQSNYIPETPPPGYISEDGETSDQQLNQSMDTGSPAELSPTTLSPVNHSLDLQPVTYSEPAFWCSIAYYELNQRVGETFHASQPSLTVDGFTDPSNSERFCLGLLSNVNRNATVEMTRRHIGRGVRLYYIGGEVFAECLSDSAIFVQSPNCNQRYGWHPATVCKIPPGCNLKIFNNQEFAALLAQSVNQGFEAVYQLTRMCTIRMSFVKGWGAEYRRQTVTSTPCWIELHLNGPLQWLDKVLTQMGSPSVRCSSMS

In the case of `CCn1c2ccccc2c2cc(/C=C/C(=O)CCc3ccc(O)c(OC)c3)ccc21`, the inhibition result in [1] and in [5] was “inactive” each time. For the same compound, the inhibition result in assay [2] and in assay [6] was “Dose-dependent effect” throughout. The inhibition result in assay [3], in [4] and in assay [7] was “Active” each time.
Turning to `COc1cc(CCC(C)=O)ccc1O`, the inhibition result in [8] and in assay [11] was “inactive” in each case. For the same compound, the inhibition result in [9], in assay [12], in assay [14] and in [15] was “Dose-dependent effect” each time. For the same compound, the inhibition entry in assay [10] and in [13] was “Active” in each case.
